Assay results published in ChEMBL document CHEMBL3421565, “β-D-2'-C-Methyl-2,6-diaminopurine Ribonucleoside Phosphoramidates are Potent and Selective Inhibitors of Hepatitis C Virus (HCV) and Are Bioconverted Intracellularly to Bioactive 2,6-Diaminopurine and Guanosine 5'-Triphosphate Forms” (J Med Chem, 2015).
Calls of active or inactive are those of the source. The rule behind the calls is not given here.

Assays:
[1] = tested on: Hepatitis C virus; assay: Antiviral activity against HCV infected in human HuH7 cells assessed as reduction in replicon RNA levels incubated for 5 days by RT-PCR assay; assay type: functional, organism-based, Hepacivirus hominis; details: Huh-7, 120 h
Procedure, shortened: (§1)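 Huh-7 clone B cells carrying HCV replicon RNA, seeded at 3000 cells/well; compounds added in dose response in triplicate right after seeding. Incubated 5 days at 37 °C, 5% CO₂. Total RNA extracted; replicon RNA and rRNA internal control co-amplified by one-step multiplex real-time RT-PCR. Antiviral effect taken as ΔCt versus no-drug control; cytotoxicity read from rRNA reduction.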

[2] = tested on: Vero; assay: Cytotoxicity against African green monkey Vero cells assessed as reduction in cell viability incubated for 5 days by Cell-titer 96 aqueous one solution cell proliferation assay; assay type: cell-based; details: chlorocebus sabaeus, vero, 120 h
[3] = tested on: HepG2; assay: Mitochondrial toxicity in human HepG2 cells assessed as induction of lactic acid levels at 10 uM incubated for 14 days; assay type: cell-based; details: hepg2, 336 h
Procedure, shortened: (§2)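 After 14 days of HepG2 exposure to compound (same culture regimen as the mtDNA assay), lactic acid in culture supernatant quantified with a D-/L-lactic acid kit by absorbance. Results expressed as % lactic acid over % nuclear DNA (β-actin control); mean of triplicates from a single plate.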

[4] = tested on: HepG2; assay: Mitochondrial toxicity in human HepG2 cells assessed as induction of lactic acid levels at 1 uM incubated for 14 days; assay type: cell-based; details: hepg2, 336 h; procedure, shortened: as §2
[5] = tested on: HepG2; assay: Mitochondrial toxicity in human HepG2 cells assessed as induction of lactic acid levels at 50 uM incubated for 14 days; assay type: cell-based; details: hepg2, 336 h; procedure, shortened: as §2
[6] = tested on: HepG2; assay: Mitochondrial toxicity in human HepG2 cells assessed as effect on mitochondrial cytochrome c oxidase subunit 2 DNA level incubated for 14 days by real-time PCR method; assay type: cell-based; details: hepg2, 336 h
Procedure, shortened: (§3)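 HepG2 cells in DMEM with 4.5 g/L glucose and 10% heat-inactivated FBS, seeded at 5000 cells/well on collagen; compounds added 1 day later at final 1–50 μM. Medium and compound renewed every 3–4 days for 14 days; duplicates in two independent experiments. COXII mtDNA and nuclear β-actin DNA measured by real-time PCR, normalised to untreated control; IC₅₀ calculated.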

[7] = tested on: CCRF-CEM; assay: Cytotoxicity against human CEM cells assessed as reduction in cell viability incubated for 5 days by Cell-titer 96 aqueous one solution cell proliferation assay; assay type: cell-based; details: ccrf-cem, 120 h
[8] = Cytotoxicity against human HuH7 cells assessed as reduction in rRNA levels incubated for 5 days by RT-PCR assay; assay type: cell-based, Huh-7; details: huh-7, 120 h; procedure, shortened: as §1
[9] = tested on: PBMC; assay: Cytotoxicity against human PBMC assessed as reduction in cell viability incubated for 5 days by Cell-titer 96 aqueous one solution cell proliferation assay; assay type: cell-based; details: pbmc, 120 h
[10] = tested on: HepG2; assay: Mitochondrial toxicity in human HepG2 cells assessed as effect on nuclear beta-actin DNA level incubated for 14 days by real-time PCR method; assay type: cell-based; details: hepg2, 336 h; procedure, shortened: as §3
[11] = Drug level in human HuH7 cells treated with 50 uM Isopropyl 3-(2-(((S)-(((2R,3S,4R,5R)-5-(2,6-Diamino-9H-purin-9-yl)-3,4-dihydroxy-4-methyltetrahydrofuran-2-yl)methoxy)-(((S)-1-isopropoxy-1-oxopropan-2-yl)amino)phosphoryl)oxy)-phenyl)propanoate 15c(Sp) and Isopropyl 3-(2-(((R)-(((2R,3S,4R,5R)-5-(2,6-Diamino-9H-purin-9-yl)-3,4-dihydroxy-4-methyltetrahydrofuran-2-yl)methoxy)(((S)-1-isopropoxy-1-oxopropan-2-yl)amino)phosphoryl)oxy)phenyl)propanoate assessed as compound formation incubated for 4 hrs at 37 degC by LC-MS/MS method; assay type: ADME, cell-based; details: huh-7, 4 h
Procedure, shortened: (§4)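 Huh-7 cells seeded at 1 × 10⁶ per well and exposed to 50 μM compound after attachment, 4 h at 37 °C. Cells washed twice with ice-cold PBS, then extracted overnight at −20 °C in 70% methanol containing 20 nM ddATP. Supernatants were dried and analysed by LC–MS/MS for parent nucleoside and its mono-, di- and triphosphates (pmol/10⁶ cells).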

[12] = tested on: Hepacivirus hominis; assay: Inhibition of HCV C-terminal His-tagged NS5Bdelta21 enzyme assessed as induction of pausing at sites of GMP incorporation during NS5B-mediated RNA polymerization using [32P]-GpG primer, RNA template and rNTP nucleotide mix incubated for 120 mins by PAGE method
Procedure, shortened: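 Purified NS5BΔ21 (C-terminal His tag), 1 μM, at 30 °C with 1 μM 20-mer RNA template and 1 μM ³²P-GpG primer. Buffer was 40 mM Tris pH 7.5, 6 mM NaCl, 2 mM MgCl₂. Started with 10 μM NTP mix, 1 μM competing NTP and triphosphate inhibitor at 0–100 μM. Stopped at 120 min with EDTA/formamide. Products run on 20% denaturing PAGE and quantified; IC₅₀ calculated.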

[13] = tested on: Hepacivirus hominis; assay: Inhibition of HCV C-terminal His-tagged NS5Bdelta21 enzyme assessed as reduction in NS5B-mediated RNA polymerization using [32P]-GpG primer, RNA template and rNTP nucleotide mix incubated for 120 mins by PAGE method
Procedure, shortened: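 Purified NS5BΔ21 (C-terminal His tag), 1 μM, at 30 °C with 1 μM 20-mer RNA template and 1 μM ³²P-GpG primer. Buffer was 40 mM Tris pH 7.5, 6 mM NaCl, 2 mM MgCl₂. Started with 10 μM NTP mix, 1 μM competing NTP and triphosphate inhibitor at 0–100 μM. Products run on 20% denaturing PAGE and quantified; IC₅₀ calculated.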

[14] = Drug level in human HuH7 cells treated with 50 uM Ethyl 3-(2-(((R)-(((2R,3R,4R,5R)-5-(2,6-Diamino-9H-purin-9-yl)-3,4-dihydroxy-4-methyltetrahydrofuran-2-yl)methoxy)(((S)-1-ethoxy-1-oxopropan-2-yl)amino)phosphoryl)oxy)phenyl)-propanoate assessed as compound formation incubated for 4 hrs at 37 degC by LC-MS/MS method; assay type: ADME, cell-based; details: huh-7, 4 h; procedure, shortened: as §4
[15] = Drug level in human HuH7 cells treated with 50 uM beta-D-2,6-diaminopurine nucleoside assessed as compound formation incubated for 4 hrs at 37 degC by LC-MS/MS method; assay type: ADME, cell-based; details: huh-7, 4 h; procedure, shortened: as §4
[16] = tested on: Hepatocyte; assay: Drug level in human primary hepatocytes treated with 50 uM Isopropyl 3-(2-(((S)-(((2R,3S,4R,5R)-5-(2,6-Diamino-9H-purin-9-yl)-3,4-dihydroxy-4-methyltetrahydrofuran-2-yl)methoxy)-(((S)-1-isopropoxy-1-oxopropan-2-yl)amino)phosphoryl)oxy)-phenyl)propanoate 15c(Sp) and Isopropyl 3-(2-(((R)-(((2R,3S,4R,5R)-5-(2,6-Diamino-9H-purin-9-yl)-3,4-dihydroxy-4-methyltetrahydrofuran-2-yl)methoxy)(((S)-1-isopropoxy-1-oxopropan-2-yl)amino)phosphoryl)oxy)phenyl)propanoate assessed as compound formation incubated for 4 hrs at 37 degC by LC-MS/MS method; assay type: ADME, cell-based
Procedure, shortened: (§5)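 Freshly plated primary human hepatocytes seeded at 1 × 10⁶ per well and acclimated overnight, then given 50 μM compound for 4 h at 37 °C. After two ice-cold PBS washes, extraction ran overnight at −20 °C in 70% methanol with 20 nM ddATP. Dried extracts went to LC–MS/MS for intracellular metabolites, as three replicates from one plate, ±SD.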

[17] = tested on: Hepatocyte; assay: Drug level in human primary hepatocytes treated with 50 uM Ethyl 3-(2-(((R)-(((2R,3R,4R,5R)-5-(2,6-Diamino-9H-purin-9-yl)-3,4-dihydroxy-4-methyltetrahydrofuran-2-yl)methoxy)(((S)-1-ethoxy-1-oxopropan-2-yl)amino)phosphoryl)oxy)phenyl)-propanoate assessed as compound formation incubated for 4 hrs at 37 degC by LC-MS/MS method; assay type: ADME, cell-based; procedure, shortened: as §5
[18] = tested on: Hepatocyte; assay: Drug level in human primary hepatocytes treated with 50 uM beta-D-2,6-diaminopurine nucleoside assessed as compound formation incubated for 4 hrs at 37 degC by LC-MS/MS method; assay type: ADME, cell-based; procedure, shortened: as §5

CCOC(=O)[C@H](C)NP(=O)(OC[C@H]1O[C@@H](n2cnc3c(N)nc(N)nc32)[C@](C)(O)[C@H]1O)Oc1ccccc1CCC(=O)OC(C)C (some centres not stated)
EC50 [1]: 1.7 µM | EC90 [1]: 8 µM | CC50 [2]: > 100 µM

C[C@@]1(O)[C@H](O)[C@@H](CO)O[C@H]1n1cnc2c(N)nc(N)nc21
EC50 [1]: 5.4 µM | EC90 [1]: > 10 µM | Activity [3]: 170% | CC50 [2]: > 100 µM | Activity [4]: 110% | Activity [5]: 110% | CC50 [6]: > 50 µM | CC50 [7]: > 100 µM | CC50 [8]: > 33 µM | CC50 [9]: > 100 µM | CC50 [10]: > 50 µM

Nc1ccn([C@@H]2CS[C@H](CO)O2)c(=O)n1 [LAMIVUDINE]
Activity [3]: 91% | CC50 [6]: > 10 µM | CC50 [10]: > 10 µM

CCOC(=O)CCc1ccccc1OP(=O)(N[C@@H](C)C(=O)OCC)OC[C@H]1O[C@@H](n2cnc3c(N)nc(N)nc32)[C@]2(C)OC(=O)O[C@@H]12 (some centres not stated)
EC50 [1]: 2.8 µM | EC90 [1]: 8.5 µM | CC50 [2]: > 100 µM | CC50 [7]: > 100 µM | CC50 [8]: > 10 µM | CC50 [9]: > 100 µM

CCOC(=O)[C@H](C)N[P@@](=O)(OC[C@H]1O[C@@H](n2cnc3c(N)nc(N)nc32)[C@](C)(O)[C@H]1O)Oc1ccccc1CCC(=O)OC(C)C
EC50 [1]: 1.4 µM | EC90 [1]: 6.9 µM | CC50 [7]: > 100 µM | CC50 [9]: > 100 µM

CCOC(=O)CCc1ccccc1OP(=O)(N[C@@H](C)C(=O)OC(C)C)OC[C@H]1O[C@@H](n2cnc3c(N)nc(N)nc32)[C@](C)(O)[C@H]1O (some centres not stated)
EC50 [1]: 2.2 µM | EC90 [1]: 9 µM

C[C@@]1(O)[C@H](O)[C@@H](COP(=O)(O)OP(=O)(O)OP(=O)(O)O)O[C@H]1n1cnc2c(=O)[nH]c(N)nc21 [INX-09114]
Drug metabolism [11]: metabolite_detected | inhibition [12]: Active | inhibition [13]: Dose-dependent effect | Drug metabolism [14]: metabolite_detected | Drug metabolism [15]: metabolite_detected | Drug metabolism [16]: metabolite_detected | Drug metabolism [17]: metabolite_detected | Drug metabolism [18]: metabolite_detected

CCOC(=O)CCc1ccccc1O[P@](=O)(N[C@@H](C)C(=O)OCC)OC[C@H]1O[C@@H](n2cnc3c(N)nc(N)nc32)[C@](C)(O)[C@H]1O
EC50 [1]: 2.7 µM | EC90 [1]: 8.7 µM | CC50 [9]: > 100 µM

CCOC(=O)[C@H](C)NP(=O)(OC[C@H]1O[C@@H](n2cnc3c(N)nc(N)nc32)[C@](C)(O)[C@@H]1O)Oc1ccccc1 (some centres not stated)
EC50 [1]: 0.9 µM | EC90 [1]: 4 µM | Activity [3]: 140% | CC50 [2]: > 100 µM | Activity [4]: 100% | Activity [5]: 90% | CC50 [6]: > 50 µM | CC50 [7]: > 100 µM | CC50 [8]: > 10 µM | CC50 [9]: > 100 µM | CC50 [10]: > 50 µM

CCOC(=O)CCc1ccccc1O[P@@](=O)(N[C@@H](C)C(=O)OC(C)C)OC[C@H]1O[C@@H](n2cnc3c(N)nc(N)nc32)[C@](C)(O)[C@H]1O
EC50 [1]: 2.4 µM | EC90 [1]: 8.2 µM | CC50 [2]: > 100 µM

CC(C)OC(=O)CCc1ccccc1O[P@@](=O)(N[C@@H](C)C(=O)OC(C)C)OC[C@H]1O[C@@H](n2cnc3c(N)nc(N)nc32)[C@](C)(O)[C@H]1O
EC50 [1]: 1 µM | EC90 [1]: 2.7 µM | CC50 [7]: > 100 µM | CC50 [8]: > 10 µM

CC(C)OC(=O)CCc1ccccc1O[P@](=O)(N[C@@H](C)C(=O)OC(C)C)OC[C@H]1O[C@@H](n2cnc3c(N)nc(N)nc32)[C@](C)(O)[C@H]1O
EC50 [1]: 0.9 µM | EC90 [1]: 2.8 µM | CC50 [7]: 40 µM | CC50 [9]: > 100 µM

Nc1ccn([C@H]2CC[C@@H](CO)O2)c(=O)n1 [ZALCITABINE]
Activity [3]: 220% | CC50 [6]: < 10 µM | CC50 [10]: < 10 µM

CCOC(=O)CCc1ccccc1OP(=O)(N[C@@H](C)C(=O)OCC)OC[C@H]1O[C@@H](n2cnc3c(N)nc(N)nc32)[C@](C)(O)[C@H]1O (mixture of isomers)
EC50 [1]: 2.3 µM | EC90 [1]: 7.3 µM | CC50 [7]: > 100 µM | CC50 [8]: > 10 µM

CCOC(=O)[C@H](C)N[P@](=O)(OC[C@H]1O[C@@H](n2cnc3c(N)nc(N)nc32)[C@](C)(O)[C@H]1O)Oc1ccccc1CCC(=O)OC(C)C
EC50 [1]: 9.1 µM | EC90 [1]: 26 µM | CC50 [8]: > 10 µM

CCOC(=O)CCc1ccccc1O[P@](=O)(N[C@@H](C)C(=O)OC(C)C)OC[C@H]1O[C@@H](n2cnc3c(N)nc(N)nc32)[C@](C)(O)[C@H]1O
EC50 [1]: 4.7 µM | EC90 [1]: 9.7 µM | CC50 [7]: > 100 µM | CC50 [8]: > 10 µM | CC50 [9]: > 100 µM
